Only some compounds are listed: those with a hit (about 2.4% of all), similar ones and a draw of the others.
INS-1E GSIS act: primary screen for activators of insulin secretion dependent on glucose, INS-1E cells, GLuc reporter luminescence; activation, % at 16.6 µM; 370,000 compounds, 0.61% hits; INS-1E GLuc reporter insulin secretion, 2-3 h;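 active = lowest replicate activation of at least 40%, so every replicate reaches that level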;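 note: 0% = median of neutral control wells and 100% = median of IBMX positive control wells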
Env fusion inh: blocks HIV Env-driven cell-cell fusion; HeLa-JRFL Env/CEM21 cell fusion, luciferase; inhibition, % at 12.3 µM; 360,000 compounds, 1.1% hits; AID 651610;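 active = mean replicate inhibition score of at least 50 and every replicate individually at or above 50; inconclusive = only one of the two criteria met; inactive = mean below 50 and not all replicates reaching 50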;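 note: 0% = plate neutral controls and 100% = maraviroc near 300 nM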
Cneo AK release: causes C. neoformans cell lysis | adenylate kinase release luminescence, 4 h; normalised: neutral wells 0, clomiphene wells 100 | lysis activity, % at 15 µM | 360,000 compounds, 0.2% hits | AID 651654;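 active = mean lysis activity across replicates of at least 80%, whatever share of replicates individually reach that level; inactive = mean lysis activity below 80%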
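Test system: log-phase Cryptococcus neoformans yeast cells. Input: 5 × 10^6 yeast cells/mL. Medium: fresh YPD growth medium. Doses: single dose. Incubation: static 4 h at 37 °C with compound, 1 h detection. Measured by: luminescent adenylate kinase detection reagent. Read-out: signal increase indicating cell lysis. Benchmarks: Clomiphene.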
miR-122 sensor: miR-122 inhibition in Huh7 cells; activation (reporter increase), % at 12.5 µM; 340,000 compounds, 0.3% hits; Huh7 miR-122 Renilla luciferase sensor, 48 h; neutral wells = 0, positive control = 100;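 active = mean replicate activation score at least 90 and every replicate individually at or above 90; inconclusive = only one of the two criteria met; inactive = neither criterion met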;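 note: higher luciferase means less miR-122 activity so hits act as miR-122 inhibitors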
Rtt109 Vps75: blocks Candida albicans Rtt109/Vps75 acetyltransferase activity. Q5AAJ8. inhibition, % at 34.9 µM. purified Rtt109/Vps75, ThioGlo CoA-SH fluorescence, 4 h. 330,000 compounds, 0.16% hits;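 active = inhibition of at least 50% in every replicate; inconclusive = best replicate reaches 50% inhibition but some replicates fall short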
Target sequence (Q5AAJ8 whole entry, looked up): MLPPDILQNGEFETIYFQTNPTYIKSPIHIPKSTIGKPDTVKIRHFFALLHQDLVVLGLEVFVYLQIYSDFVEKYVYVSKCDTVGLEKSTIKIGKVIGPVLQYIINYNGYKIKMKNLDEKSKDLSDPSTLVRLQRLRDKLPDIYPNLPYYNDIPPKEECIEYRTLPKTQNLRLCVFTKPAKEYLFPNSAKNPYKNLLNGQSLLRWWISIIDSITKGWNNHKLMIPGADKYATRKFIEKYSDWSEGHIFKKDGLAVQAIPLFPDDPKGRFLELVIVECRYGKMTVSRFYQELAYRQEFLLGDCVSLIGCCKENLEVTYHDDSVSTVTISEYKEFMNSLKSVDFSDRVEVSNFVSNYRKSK
dFosB act-1: enhances mouse delta FosB homodimer DNA binding. AID 493131. 340,000 compounds, 0.99% hits. purified delta FosB, TAMRA-CDK5 oligo fluorescence polarization; percent of positive-control signal above neutral wells. P13346. activation, % at 25 µM;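 active = mean activation above about 17%, with every replicate also reaching it, limit read from the data, passing the limit was not always enough; inconclusive = only one of the two conditions met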
dFosB act-2: delta FosB (mouse) homodimer activation | purified delta FosB, TAMRA-CDK5 oligo fluorescence polarization; normalised: neutral wells 0, positive control 100 | shares compounds with dFosB act-1 | activation, % at 24.9 µM | 2,400 tested, under 10 active | AID 588690;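 active = highest replicate activation at or above 34% and every replicate reaching that threshold; inconclusive = meets only one of the two criteria; inactive = meets neither criterion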;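 note: higher polarization means more probe DNA bound by delta FosB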
An asterisk follows results filed as active; ? = inconclusive; / = no result given; [ ] = another dose, or the depositor's remark.

SMILES	INS-1E GSIS act	Env fusion inh	Cneo AK release	miR-122 sensor	Rtt109 Vps75	dFosB act-1	dFosB act-2
C[C@@H]1CN([C@H](C)CO)C(=O)c2cc(NS(=O)(=O)c3ccccc3)ccc2O[C@@H](C)CCCCO[C@H]1CN(C)S(=O)(=O)c1cccs1	-21.6	-34.4[16.7 µM]	6.9	6.9[16.7 µM]	/	/	/
Cc1ccc(NC(=O)Cn2nc([N+](=O)[O-])c(Br)c2C)cc1C	-9.7	/	-0.3	-0.3	-2.0	49.2*	1.4
Cc1cc(Nc2ccc3c(c2)OCCO3)c2cc(Cl)ccc2n1	21.3	5.5	/	/	13.4	29.4*	-8.0
Cc1cc(OCc2nc(-c3ccc(NC(=O)c4cccnc4)cc3)no2)ccc1Cl	/	35.3	-1.8	0.7	-3.0	78.1*	-0.9
CCOc1ccc(-n2nnnc2SCC(=O)Nc2ccc(NC(C)=O)cc2)cc1	/	6.5	3.4	-5.3	-29.6	19.4*	4.0
CC(C)NC(=O)NCC[C@H]1CC[C@@H](NC(=O)CCN2CCCCC2)[C@H](CO)O1	-9.5	/	-1.4	/	/	/	/
O=C(COC(=O)c1cccnc1Nc1ccccc1F)NCc1ccc2c(c1)OCO2	9.1	-69.5	-0.8	-2.1	-10.7	55.2*	3.2
COc1ccc(S(=O)(=O)N2CCCC(C(=O)NCc3ccc4c(c3)OCO4)C2)cc1 (configuration not stated)	-14.5	-7.4	-0.7	-0.8	-7.7	-6.6	/
COc1ccc2c3c([nH]c2c1)[C@H](CO)N(Cc1ccncc1)CC31CCN(Cc2ccc(-c3ccccn3)cc2)CC1	-1.2	/	/	/	/	/	/
Cc1ccc2nc3c(c(Nc4ccc5c(c4)OCCO5)c2c1)CCC3	/	-11.8	3.2	7.7	-4.9	29.8*	1.7
COc1ccccc1NS(=O)(=O)c1ccc(O)c(C(=O)OCC(=O)Nc2ccccc2F)c1	-16.5	14.4	1.9	-9.5	3.8	-12.4	/
O=C(NC1CCCCC1)N[C@@H]1CC[C@H](CCNS(=O)(=O)c2ccc(F)cc2)O[C@@H]1CO	-15.7	-15.4[16.7 µM]	-1.4	/	/	/	/
O=C(NCCc1nc2ccccc2[nH]1)/C(=C/c1ccc2c(c1)OCO2)NC(=O)c1ccc(Cl)cc1Cl	-23.1	/	/	/	23.2	19.6*	1.0
C[C@H](CO)N1C[C@H](C)[C@H](CN(C)S(=O)(=O)c2ccccc2)Oc2ncc(-c3cccc(C(=O)N(C)C)c3)cc2C1=O	2.6	-19.7[16.7 µM]	-4.9	/	/	/	/
COc1ccc(/C(C)=N/NC(=O)c2nnn(-c3nonc3N)c2-c2ccccc2)cc1	-5.9	-13.7	-0.3	/	1.6	29.7*	7.2
O=C(/C=C/c1ccc([N+](=O)[O-])cc1)Oc1ccc(/C=N/NC(=O)c2ccncc2)cc1	/	-5.3	0.3	-1.1	-8.6	26.3*	6.1
O=C(N/N=C/c1cc2c(cc1Br)OCO2)c1c[nH]c2ccccc12	-17.0	-33.8	/	/	11.1	28.7*	1.6
O=C(N[C@@H]1CC[C@@H](CCn2cc(-c3cccnc3)nn2)O[C@@H]1CO)c1ccccc1F	8.5	-0.7[16.7 µM]	22.3	-21.2[16.7 µM]	/	/	/
CCOc1ccc(C(=O)Nc2ccccc2-c2ccccc2)cc1Cl	-28.1	-47.7	-4.5	-5.7	-1.5	-3.4	/
Cc1sc(NC(=O)Cn2c(=O)oc3ccccc32)nc1-c1ccc(Cl)cc1	-2.6	-15.2	/	/	0.1	39.6*	5.9
CCOc1ccc(N/C=C/C(=O)c2ccc(OC)c(OC)c2)cc1	22.4	-5.5	-0.5	5.3	1.8	2.3	/
COc1ccc(/C=N/NC(=O)c2ccc(COc3cccc4cccnc34)cc2)cc1OC	1.5	2.0	-0.9	-0.9	-1.5	18.9*	-1.1
COc1cc(NC(=O)c2ccc(Br)cc2)c(OC)cc1NC(=O)c1ccccc1	8.4	12.1	-2.4	6.9	8.7	3.1	/
